Screening data as filed in PubChem.
Compounds with a hit are over-represented: about 1.9% of the library has one in this group of screens.
RanGTP-Impb inh – disruptors of Ran-importin-beta complex formation – biochemical, FRET, CFP-Ran, YFP-importin-beta, homogeneous, primary screen | inhibition, % (test concentration not listed) | cell-free CFP-Ran/YFP-importin-beta FRET ratio | hit rate 1.1% among 300,000;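 active means more than half of the replicate wells show a fall in the fluorescence ratio signal beyond about 16%, limit read from the data, passing the limit was not always enough; inconclusive means exactly half of the replicate wells pass the set limit; inactive means fewer than half of replicates pass the limit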;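 further: 0% = DMSO wells and 100% = Ran loaded with GDP instead of GTP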
Hck Nef HTS – blocks Nef-activated human Hck kinase | P08631 | Recombinant Hck-YEEI plus Nef, Z-Lyte FRET kinase assay | inhibition, % at 20 µM | hit rate 0.68% among 220,000 | AID 463187;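 active means Hck-Nef kinase inhibition above about 50%, limit read from the data; inactive means inhibition below that limit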;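 further: 0% = DMSO with Hck plus Nef and 100% = Hck alone without Nef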
Target sequence (P08631 whole entry, looked up): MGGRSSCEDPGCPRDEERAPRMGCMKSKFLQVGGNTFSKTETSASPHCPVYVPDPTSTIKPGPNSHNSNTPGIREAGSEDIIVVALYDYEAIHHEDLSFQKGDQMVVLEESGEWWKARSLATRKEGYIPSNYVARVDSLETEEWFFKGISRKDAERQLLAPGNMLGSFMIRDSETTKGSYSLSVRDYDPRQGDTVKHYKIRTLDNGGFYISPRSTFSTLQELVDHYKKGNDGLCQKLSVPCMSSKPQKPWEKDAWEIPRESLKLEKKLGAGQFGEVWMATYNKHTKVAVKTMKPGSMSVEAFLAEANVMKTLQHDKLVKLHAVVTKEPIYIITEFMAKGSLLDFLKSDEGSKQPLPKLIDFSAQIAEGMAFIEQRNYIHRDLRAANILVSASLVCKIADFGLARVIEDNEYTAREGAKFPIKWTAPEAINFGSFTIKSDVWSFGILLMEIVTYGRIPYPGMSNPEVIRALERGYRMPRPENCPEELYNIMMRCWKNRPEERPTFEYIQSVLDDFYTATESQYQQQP
Runt-SMMHC FRET – blocks binding of human RUNX1 Runt domain to CBFb-SMMHC; Q01196+Q13951; Cerulean-Runt/Venus-CBFb-SMMHC FRET ratio 530/480, 1 h; inhibition, % at 20 µM; hit rate 0.74% among 220,000;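 active means mean inhibition across duplicate retests at 20 µM reaching about 50%, limit read from the data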;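 further: 0% = DMSO wells and 100% = wells with excess untagged CBFb-SMMHC; inhibitors lower the FRET ratio by blocking Runt binding to CBFb-SMMHC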
Runt-CBFb FRET – blocks binding of human RUNX1 Runt domain to CBFb. Cerulean-Runt/Venus-CBFb FRET ratio 530/480, 1 h. inhibition, % at 20 µM. hit rate 0.46% among 220,000;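 active means inhibition over about 50% at 20 µM in the single-dose screen, limit read from the data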;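 further: 0% = DMSO wells and 100% = excess unlabeled CBFb competitor control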
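Schedule: protein complex preformed 1 h, compound exposure 1 h, room temperature, dark; test system: Cerulean-labeled Runt domain protein; amount: 100 nM per protein; buffer or medium: Tris 50 mM pH 7.5, KCl, K2SO4, 0.01% BSA; read-out: loss of energy transfer signal; detection: FRET fluorescence; controls: 5 µM unlabeled CBFb as full-inhibition high control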
The depositor's hits bear a star; ? = inconclusive; nt = no result shown.

SMILES	RanGTP-Impb inh	Hck Nef HTS	Runt-SMMHC FRET	Runt-CBFb FRET
COC(=O)C1=CN(C2CCCCC2)C=C(C(=O)OC)C1c1ccc2c(c1)OCO2	2.8	20.8	74.9*	28.3
O=C1CC(N2CCCc3ccccc32)C(=O)N1c1ccccc1Cl (stereo unspecified)	-3.4	9.1	1.6	1.0
COCCN1C=C(C(=O)OC)C(c2ccc3c(c2)OCO3)C(C(=O)OC)=C1	-1.2	33.4	23.5	8.6
Cc1ccnc(N/C=C(\C#N)c2nc(-c3cccc(Br)c3)cs2)c1	56.2*	3.5	-56.2	-53.1
O=C(N/N=C/c1ccc(N2CCCC2)c([N+](=O)[O-])c1)c1cccnc1	?	7.7	2.0	11.9
CN1C2=C(C(=O)CC(C)(C)C2)C(c2cccs2)C2=C1CC(C)(C)CC2=O	60.5*	nt	nt	nt
C[C@@H]1C=CC(=O)O[C@@H]1c1ccc(Cl)cc1	0.5	nt	nt	nt
Cc1cccn2c(=O)c(/C=C(\C#N)S(=O)(=O)c3ccccc3)c(Oc3ccc(Cl)cc3)nc12	26.9*	6.8	-85.8	-37.3
O=C(CCc1ccccc1Cl)NC1CCCN(c2ccc(C(F)(F)F)cn2)C1 (stereo unspecified)	6.5	nt	nt	nt
O=c1[nH]c(N/N=C\c2ccc(F)cc2)nc2ccccc12	38.3*	24.1	18.7	15.7
Cc1ccc2c(c1)C(=O)CCN2	?	5.4	-152.2	-41.4
Nc1cccc2c1C(=O)N(Cc1cccc(Cl)c1)C2=O	-3.3	14.0	92.9*	3.1
Cc1nn(-c2ccccc2)c2c1cc1c(=O)n(C)c(=O)nc-1n2-c1ccccc1F	?	87.4*	23.4	8.8
N#CC(C#N)=C1C=C2C=C(N3CCOCC3)CCC2CC1 (stereo unspecified)	-1.6	15.6	86.5*	19.9
CC(=O)N(CN1C(=O)c2ccccc2C1=O)c1ccccc1	-0.1	3.9	3.6	1.1
COc1ccc(-c2nnc(-c3cc4c(ccc5ccccc54)oc3=O)o2)cc1	-5.6	1.7	39.0	15.5
C=CCOc1ccc(C2OC34CCCCC3C(C#N)(C#N)C2(C#N)C(=N)O4)cc1 (stereo unspecified)	46.0*	1.2	50.1*	27.3
Cn1c(NN)nc2c1c(=O)n(Cc1ccccc1)c(=O)n2C	-4.5	nt	nt	nt
CCC(=O)Oc1ccc2c(c1)OC1(OC(C)=O)OC(C)CC1=C2C (stereo unspecified)	1.3	157.2*	13.6	9.5
COc1cccc(C2C3CN(C)CC=C3C(C#N)=C(N)C2(C#N)C#N)c1OC (stereo unspecified)	38.7*	11.6	61.5*	74.0*
CCOc1ccccc1NC(=O)c1ccc(F)c(S(=O)(=O)N2CCC3(CC2)OCCO3)c1	-0.5	0.0	0.4	-1.8
COCCCNC(=O)c1c(N)n(-c2ccccc2)c2nc3ccccc3nc12	87.0*	10.1	81.0*	54.5*
CCN(CC)CCN1C(=O)C(O)=C(C(=O)c2cccs2)C1c1ccccn1 (stereo unspecified)	68.1*	-20.4	-1.7	5.4
CNCC(=O)N(CC(C)C)c1c(N)n(CC(C)C)c(=O)[nH]c1=O	1.9	1.7	55.9*	8.0
O=C(COc1ccc2ccc(=O)oc2c1)NC1CCCC1	3.1	nt	nt	nt
SMILES	RanGTP-Impb inh	Hck Nef HTS	Runt-SMMHC FRET	Runt-CBFb FRET
O=C1C(=O)N(CCCN2CCOCC2)C(c2ccc([N+](=O)[O-])cc2)/C1=C(/O)c1ccc2c(c1)OCO2 (stereo unspecified)	2.6	nt	nt	nt
O=C(COC(=O)[C@H](Cc1ccccc1)NC(=O)c1ccco1)NCc1ccccc1	-1.0	1.6	3.5	0.5
O=C(O)c1ccc(N/N=C/c2ccc(-c3ccccc3Cl)o2)cc1	54.2*	66.7*	81.2*	45.6
CCc1c(C)c(C#N)c2[nH]c3ccccc3n2c1=S	9.8	-152.4	84.0*	15.3
CC[C@H](C)/C=C(C)/C=C/C(=O)Cc1cc(O)c(C)c(O)c1C=O	-7.2	11.4	-94.3	1.3
CCn1ncc(Br)c1C(=O)Nc1sc2c(c1C(N)=O)CCC2	46.8*	1.5	-3.4	3.5
CCOc1cc(-c2cc(-c3ccc(N)cc3)nc(N)c2C#N)ccc1O	48.3*	17.1	80.0*	45.7
COc1ccc(CCC(=O)Nc2cccc(S(=O)(=O)N(C)C)c2)cc1OC	5.7	5.4	-1.4	-0.8
Cc1cc([N+](=O)[O-])nn1CC(=O)NCc1nc2ccccc2[nH]1	173.6*	25.5	-0.5	1.0
CCc1nnc(NC(=O)c2cc(Cl)ccn2)s1	3.0	nt	nt	nt
CN(C)c1ccc(/C=c2/sc3n(c2=O)NC2(c4ccccc4)N(C)C(=O)N(C)C2(c2ccccc2)N=3)cc1 (stereo unspecified)	20.4*	-19.9	-42.6	-12.3
COc1ccc2c(C)c(C)c(=O)oc2c1OC	-0.8	17.7	0.0	-0.6
COc1ccc2[nH]c3c(NCCC4=CCCCC4)ncnc3c2c1	2.2	91.6*	-1.5	nt
Cc1cc(/C=C2\SC(=S)NC2=O)c(C)n1-c1cccc(O)c1	20.4*	64.5*	-24.7	-6.3
CC(=O)Oc1ccc(/C(C)=N\N2CCN(Cc3ccc(Cl)cc3)CC2)cc1	-1.9	nt	nt	nt
CCOC(=O)c1c(NC(=S)NCc2ccccc2)sc2c1CCN(C(=O)OCC)C2	4.1	-26.3	-1.9	1.1
COCCCn1c(C(=O)NCCC2=CCCCC2)cc2c(=O)n3ccccc3nc21	1.6	nt	nt	nt
Cc1ccc(-c2onc3ccc(C=O)cc23)cc1	23.5*	1.1	-6.6	-1.0
COc1cccc(C2=NOC(C(=O)N3CCc4ccccc4C3)C2)c1 (stereo unspecified)	22.7*	22.6	-1.5	nt
COc1ccc(-c2cc(=O)n(-c3nc4ccccc4[nH]3)[nH]2)cc1	56.2*	-2.5	-7.1	5.9
CC(C)N1CCc2c(sc(NC(=O)c3ccc(S(=O)(=O)N4CCCCC4C)cc3)c2C(N)=O)C1 (stereo unspecified)	107.3*	nt	nt	nt
COc1cccc(CNC(=O)c2cnc(-c3ccccn3)nc2C(F)(F)F)c1	29.5*	-2.6	5.6	0.5
CC[C@H](C)/C=C(C)/C=C/C1=CC2=CC(=O)[C@]3(C)OC(=O)[C@@H](C(C)=O)[C@@H]3C2=CO1	54.7*	-46.5	85.4*	7.7
Cc1ccc(C(=O)NC(=O)CSc2nncn2C)cc1	-5.9	nt	nt	nt
N#Cc1c2ccccc2nc2ccccc12	18.2*	43.4	97.9*	44.6
SMILES	RanGTP-Impb inh	Hck Nef HTS	Runt-SMMHC FRET	Runt-CBFb FRET
COCCn1c(N)c(C(=O)Nc2sc3c(c2C(=O)OC)CCCC3)c2nc3ccccc3nc21	1.1	0.4	31.5	86.7*
COc1ccc(NS(=O)(=O)c2cc(NC(=O)[C@@H](NC(=O)c3ccccc3)C(C)C)ccc2C)cc1	3.8	4.0	0.9	-3.6
Cn1cccc1/C=C1\SC(=S)N(NC(=O)c2ccccc2O)C1=O	2.9	14.0	-43.7	-20.8
COCCn1c(C)cc(C(=O)CSc2nc(C)cc(C)c2C#N)c1C	8.1	2.9	58.5*	9.5
CNC(=S)Nc1cccc(C(C)=O)c1	-9.0	72.6*	0.3	-2.1
N#Cc1c2ccc(O)cc2n2ccccc12	19.2*	-78.7	86.3*	20.3
CN1/C(=C\C(=O)c2ccco2)C(C)(C)c2ccccc21	8.3	33.4	79.1*	9.1
CN(C)CCCC(C)(O)C(C)(C)c1ccccc1 (stereo unspecified)	-3.2	3.3	-2.8	73.4*
c1ccc2[nH]c(CN3CCOCC3)nc2c1	0.3	2.2	0.9	0.1
